Some results are limits rather than exact numbers.

These results are taken from ChEMBL document CHEMBL1121711, “Novel peptidoaminobenzophenones, terminal N-substituted peptidoaminobenzophenones, and N-(acylglycyl)aminobenzophenones as open-ring derivatives of benzodiazepines” (J Med Chem, 1981).

In data set [1] the test system is Mus musculus. Briefly: Muscle relaxation activity using the rotarod performance test in mice by oral administration. The data set is classed as functional. In a few lines:
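Groups of five mice dosed orally with compound suspended in aqueous arabic gum. At 60 min post-dose each mouse placed on a 3 cm diameter wooden rod turning at 5 rpm; falls within 2 min counted. ED50 estimated graphically.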
For orientation: In the rotarod test animals must keep their balance on a rotating rod.

In data set [2] the test system is Mus musculus. As to the kind of experiment: Compound was tested for antagonism of pentylenetetrazole-induced convulsion in mice by oral administration. The data set is classed as functional. The essentials: (§1)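 Compounds given orally as an aqueous arabic gum suspension to groups of five mice; 60 min after dosing, pentylenetetrazole 125 mg/kg given subcutaneously. Animals observed 2 h for convulsion and death; dose protecting 50% (ED50) estimated graphically.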

The subject of data set [3] is Mus musculus. As to the kind of experiment: Antagonism of pentylenetetrazole-induced convulsion in mice by oral administration. The data set is classed as functional. In a few lines:
as §1

Data set [4] can be described thus: Acute toxicity expressed as LD50 in mice after oral administration. The class given is organism-based. The conditions noted are these: mouse, in vivo. The essentials:
(§2)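 Mice dosed orally as a suspension in aqueous arabic gum, groups of one to three animals; acute toxicity judged on day 7 after dosing. Values for the three reference benzodiazepines derived by the probit method.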

Data set [5] in a line: Acute toxicity of compound expressed as LD50 was measured in mice after oral administration. The class given is organism-based. The conditions noted are these: mouse, in vivo. The essentials: as §2

Broadly, the ED50 is the dose at which the effect has come halfway, by size or by number of responders. A higher ED50 goes with a need for a large dose. `CN(C(=O)CNC(=O)CN)c1ccc([N+](=O)[O-])cc1C(=O)c1ccccc1Cl`: the ED50 was determined as 10 mg/kg with Mus musculus [1] and 0.32 mg/kg with Mus musculus [2].
By LD50 is commonly meant the dose expected to kill half of the subjects tested. For `CCCCCC(=O)NCC(=O)N(C)c1ccc(Cl)cc1C(=O)c1ccccc1Cl`, the ED50 worked out at 90 mg/kg in the data set with Mus musculus [1] and 1.9 mg/kg in the data set on Mus musculus [3]. Moreover, the LD50 in data set [4] is greater than 1000 mg/kg.
`CCCCCCCCCCCCCCCC(=O)NCC(=O)N(C)c1ccc(Cl)cc1C(=O)c1ccccc1Cl`: the median effective dose (ED50) in the data set on Mus musculus [1] and in the data set on Mus musculus [3] was greater than 100 mg/kg throughout. In addition, the LD50 in data set [5] was greater than 1000 mg/kg.
On to `NCC(=O)NCC(=O)Nc1ccc([N+](=O)[O-])cc1C(=O)c1ccccc1Cl`, for which the ED50 in the data set with Mus musculus [1] is 63.9 mg/kg; in the data set with Mus musculus [3] it was 2.64 mg/kg. In data set [5], this molecule showed an LD50 of 750 mg/kg.
On to `CC(NC(=O)CN)C(=O)N(C)c1ccc(Cl)cc1C(=O)c1ccccc1Cl` (stereo not given), for which the values for the ED50 in the data set with Mus musculus [1] and with Mus musculus [3] were 8.5 mg/kg and 0.47 mg/kg, respectively. The LD50 in data set [4] came out at 750 mg/kg.
In the case of `CCCC(=O)NCC(=O)N(C)c1ccc(Cl)cc1C(=O)c1ccccc1Cl`, the ED50 in the data set with Mus musculus [1] stood at 55.2 mg/kg; in the data set with Mus musculus [3], 0.98 mg/kg. Moreover, the LD50 in data set [4] was greater than 1000 mg/kg.
On the same counts, the results for `CN(C(=O)CNC(=O)c1ccccc1)c1ccc(Cl)cc1C(=O)c1ccccc1` are greater than 100 mg/kg, 7.6 mg/kg and greater than 1000 mg/kg.
On the same counts, the results for `CN(C(=O)CNC(=O)c1ccccc1)c1ccc(Cl)cc1C(=O)c1ccccc1Cl` are greater than 100 mg/kg, 2.9 mg/kg and greater than 1000 mg/kg.
On to `CNCC(=O)NCC(=O)N(C)c1ccc(Cl)cc1C(=O)c1ccccc1Cl`, for which the LD50 in data set [4] was greater than 1000 mg/kg. Moreover, the ED50 in the data set with Mus musculus [2] was 1.55 mg/kg.
Take `CN(C(=O)CNC(=O)CN1CCC(O)(c2ccc(Cl)cc2)CC1)c1ccc(Cl)cc1C(=O)c1ccccc1Cl`: the ED50 with Mus musculus [1] is greater than 100 mg/kg; with Mus musculus [3] it was 27 mg/kg. The LD50 in data set [4] is greater than 1000 mg/kg.
The matching figures for `CC(=O)NCC(=O)N(C)c1ccc(Cl)cc1C(=O)c1ccccc1Cl`: 58 mg/kg, 2.3 mg/kg and greater than 1000 mg/kg.
Consider `CCCCCCC(=O)NCC(=O)N(C)c1ccc(Cl)cc1C(=O)c1ccccc1Cl`, for which the ED50 in the data set on Mus musculus [1] amounted to 70 mg/kg; in the data set with Mus musculus [3] it was 1.9 mg/kg. The LD50 in data set [4] is greater than 1000 mg/kg.
For the molecule `CN(C)CC(=O)NCC(=O)N(C)c1ccc(Cl)cc1C(=O)c1ccccc1Cl`, the ED50 in the data set with Mus musculus [1] turned out to be 26 mg/kg; in the data set with Mus musculus [3], 2.6 mg/kg. Moreover, in data set [4], the LD50 is greater than 1000 mg/kg.
On the same counts, the results for `NCC(=O)NCC(=O)Nc1ccc([N+](=O)[O-])cc1C(=O)c1ccccc1` are 24.8 mg/kg, 4.82 mg/kg and greater than 1000 mg/kg.
On the same counts, the results for `CN(C(=O)CNC(=O)CN1CCN(c2ccccc2)CC1)c1ccc(Cl)cc1C(=O)c1ccccc1Cl` are greater than 100 mg/kg, 75 mg/kg and greater than 1000 mg/kg.
On the same counts, the results for `CC(C)NCC(=O)NCC(=O)N(C)c1ccc(Cl)cc1C(=O)c1ccccc1Cl` are 13 mg/kg, 1 mg/kg and 750 mg/kg.
In the case of `CN1CCN(CC(=O)NCC(=O)N(C)c2ccc(Cl)cc2C(=O)c2ccccc2Cl)CC1`, the results for the ED50 in the data set on Mus musculus [1] and in the data set with Mus musculus [3] were greater than 100 mg/kg and 59 mg/kg, respectively. In data set [4], this molecule registered an LD50 greater than 1000 mg/kg.
The matching figures for `CN(C(=O)CNC(=O)CN1CCOCC1)c1ccc(Cl)cc1C(=O)c1ccccc1Cl`: greater than 100 mg/kg, 14 mg/kg and greater than 1000 mg/kg.
The matching figures for `CC(C)C(=O)NCC(=O)N(C)c1ccc(Cl)cc1C(=O)c1ccccc1Cl`: greater than 100 mg/kg, 6 mg/kg and greater than 1000 mg/kg.
On the same counts, the results for `CN(C(=O)CNC(=O)Cc1ccccc1)c1ccc(Cl)cc1C(=O)c1ccccc1Cl` are greater than 100 mg/kg, 35 mg/kg and greater than 1000 mg/kg.
On to `NC(C(=O)NCC(=O)Nc1ccc(Cl)cc1C(=O)c1ccccc1)c1ccccc1` (stereo not given), for which the values for the ED50 with Mus musculus [1] and in the data set on Mus musculus [3] were greater than 100 mg/kg and 28 mg/kg, respectively. The LD50 in data set [4] was greater than 1000 mg/kg.
The matching figures for `CCCCC(=O)NCC(=O)N(C)c1ccc(Cl)cc1C(=O)c1ccccc1Cl`: 90 mg/kg, 1.3 mg/kg and greater than 1000 mg/kg.
The matching figures for `CC(=O)NCC(=O)Nc1ccc(Cl)cc1C(=O)c1ccccc1Cl`: greater than 100 mg/kg, greater than 100 mg/kg and greater than 1000 mg/kg.
On the same counts, the results for `CN(C(=O)CNC(=O)CNCCc1ccccc1)c1ccc(Cl)cc1C(=O)c1ccccc1Cl` are 86 mg/kg, 1.6 mg/kg and greater than 1000 mg/kg.
As to `CN(C(=O)CNC(=O)CN)c1ccc([N+](=O)[O-])cc1C(=O)c1ccccc1`, the figures for the ED50 in the data set on Mus musculus [1] and in the data set with Mus musculus [2] were 2.94 mg/kg and 0.28 mg/kg, respectively.
As to `CN(C(=O)CNC(=O)CN1CCCCC1)c1ccc(Cl)cc1C(=O)c1ccccc1Cl`, the ED50 with Mus musculus [1] was greater than 100 mg/kg; in the data set on Mus musculus [3] it was 7.5 mg/kg. Besides, in data set [4], the LD50 is greater than 1000 mg/kg.
On the same counts, the results for `CCN(CC)CC(=O)NCC(=O)N(C)c1ccc(Cl)cc1C(=O)c1ccccc1Cl` are 34 mg/kg, 2.2 mg/kg and greater than 1000 mg/kg.
The matching figures for `CCC(=O)NCC(=O)N(C)c1ccc(Cl)cc1C(=O)c1ccccc1Cl`: 36 mg/kg, 1.4 mg/kg and greater than 1000 mg/kg.
For `CC(=O)NCC(=O)Nc1ccc(Cl)cc1C(=O)c1ccccc1`, the ED50 was greater than 100 mg/kg in the data set on Mus musculus [1] and 37 mg/kg with Mus musculus [3]. Further, in data set [4], the LD50 was greater than 1000 mg/kg.
In data set [4], `CNC1=Nc2ccc(Cl)cc2C(c2ccccc2)=[N+]([O-])C1` [CHLORDIAZEPOXIDE] gave an LD50 of 1080 mg/kg.
In the case of `CN(C(=O)CNC(=O)CN)c1ccc(Cl)cc1C(=O)c1ccccc1Cl` [LORZAFONE ANHYDROUS], the values for the ED50 with Mus musculus [1] and in the data set on Mus musculus [3] were 27.7 mg/kg and 0.58 mg/kg, respectively. Further, in data set [4], the LD50 is greater than 1000 mg/kg.
Regarding `O=C1CN=C(c2ccccc2)c2cc([N+](=O)[O-])ccc2N1` [NITRAZEPAM], the ED50 in the data set with Mus musculus [1] is 4.25 mg/kg; in the data set on Mus musculus [3], 0.23 mg/kg.
